Screening data (PubChem BioAssay)
Sampled rows, rich in hits. Any-hit rate of the full collection: about 2%.
HTRA1 inh: HTRA1 serine protease inhibitors, primary screen, biochemical, fluorescence polarization, HTS | inhibition, % at 5.96 µM | recombinant HTRA1, FP-rhodamine activity-based probe | hit rate 0.5% among 340,000; in the data active means inhibition above about 36%
TCR-CD3 inh: inhibitors of human TCR-CD3 interaction, primary screen, biochemical, fluorescence, TAMRA-labeled TCR probe | inhibition, % at 9.4 µM | hit rate 0.37% among 360,000; in the data active means inhibition above about 19%;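 further: recombinant mutant TCR 2C K166C tagged with TAMRA read by polarization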
PAD4 FP inh: human PAD4 inhibitors, primary screen, biochemical, fluorescence polarization, 1536-well format; AID 485272, 2010; inhibition, % at 6.36 µM; recombinant PAD4, RCA probe fluorescence polarization; hit rate 0.41% among 330,000; Protein-arginine deiminase type-4 (Homo sapiens), Q9UM07;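 active means percent inhibition above a cutoff equal to the mean of all tested compounds plus 3 SD, cut at about 15% in these data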
TDP2 absorb: human TDP2 enzyme inhibitors, primary screen, biochemical, epi absorbance, recombinant enzyme. inhibition, % at 12.8 µM. AID 720702, 2013. T5PNP hydrolysis, p-nitrophenol absorbance 415 nm. Tyrosyl-DNA phosphodiesterase 2 (Homo sapiens), O95551. hit rate 0.34% among 370,000;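 active means inhibition above the mean of all tested compounds plus 3 SD, set per campaign, cut at about 25% in these data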
Target sequence (O95551 whole entry, looked up): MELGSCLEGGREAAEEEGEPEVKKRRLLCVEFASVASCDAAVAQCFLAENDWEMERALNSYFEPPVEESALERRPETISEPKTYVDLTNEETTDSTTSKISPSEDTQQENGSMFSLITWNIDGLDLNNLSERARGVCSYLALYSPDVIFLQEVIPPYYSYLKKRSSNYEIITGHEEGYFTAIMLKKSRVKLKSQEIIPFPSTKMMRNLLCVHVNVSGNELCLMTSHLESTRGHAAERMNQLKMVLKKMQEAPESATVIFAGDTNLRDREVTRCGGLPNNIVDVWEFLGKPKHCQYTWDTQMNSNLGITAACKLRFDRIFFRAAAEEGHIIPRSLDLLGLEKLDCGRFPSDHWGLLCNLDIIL
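Test system: human TDP2 enzyme; Input: 120 nM TDP2 per well; Buffer or medium: Mg2+-containing Tris-HCl buffer, pH 7.5; Reagent: 5 mM T5PNP; Dosing: 12.8 µM single point, 1% DMSO; Incubation: reaction 2 h, 37 °C; Detection: p-Nitrophenol epi absorbance; Read-out: % inhibition relative to enzyme-containing and enzyme-free wells; Replicates: single well per compound.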
SIAE primary: human SIAE inhibitors, primary screen, biochemical, fluorescence polarization, FP-Rh probe, 1536-well HTS; Sialate O-acetylesterase (Homo sapiens), Q9HAT2; SIAE FP-Rh probe binding; inhibition, % at 9.66 µM; hit rate 0.69% among 370,000; AID 1053197, 2014;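 active means inhibition above a cutoff: mean of compounds within the control limits plus 3 SD of those, cut at about 17% in these data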
ABHD4 inh: ABHD4 inhibitors, primary screen, biochemical, fluorescence polarization, mouse; purified mABHD4, FP-Rh probe fluorescence polarization; inhibition, % at 8.92 µM; hit rate 0.54% among 370,000;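 active means inhibition exceeding the mean over every tested compound plus 3 SD, cut at about 30% in these data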
Target sequence (Q8VD66 whole entry, looked up): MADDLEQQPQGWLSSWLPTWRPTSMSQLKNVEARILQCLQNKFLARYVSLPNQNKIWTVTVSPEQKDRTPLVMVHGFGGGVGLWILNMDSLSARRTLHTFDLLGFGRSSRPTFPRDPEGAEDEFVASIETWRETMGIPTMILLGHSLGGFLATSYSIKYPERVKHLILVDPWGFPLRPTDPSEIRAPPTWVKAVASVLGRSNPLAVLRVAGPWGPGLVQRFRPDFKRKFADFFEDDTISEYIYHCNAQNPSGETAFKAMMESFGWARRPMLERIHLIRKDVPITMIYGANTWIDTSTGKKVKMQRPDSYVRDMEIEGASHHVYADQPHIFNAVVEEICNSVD
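Test system: mABHD4 protein | Buffer or medium: HEPES pH 7.0 buffer, 150 mM NaCl, 0.01% Pluronic F-127 | Probe or stimulus: FP-Rh fluorescent activity-based probe, added after compound pre-incubation | Timing: Pre-incubation 45 min, probe exposure 60 min, at 25 °C | Technique: Fluorescence polarization, excitation 525 nm, emission 598 nm, BODIPY TMR filters | Repeats: Single well per compound (singlicate)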
SIAE confirm: human SIAE inhibitors, retest, confirmation, biochemical, fluorescence polarization, FP-Rh probe, triplicate. shares compounds with SIAE primary. SIAE FP-Rh activity-based probe. inhibition, % at 9.66 µM. hit rate 13% among 2,300;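 active means mean inhibition of the replicates above the hit cutoff set in the primary screen, cut at about 17% in these data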;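 further: inhibitors lower polarization as more probe stays unbound to SIAE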
Each line names hits and unclear results; the compound was inactive in the other large screens (follow-up assays come after a bar, where shown).

Nc1sc(-c2ccccc2)cc1C(=O)NCCc1c[nH]c2ccccc12	SIAE primary 25.8 (no result: HTRA1 inh, PAD4 FP inh) | SIAE confirm inactive
CCN=C1SC(CC(=O)Nc2ccc(N3CCOCC3)cc2)C(=O)N1CC (centres undefined)	SIAE primary 19 | SIAE confirm inactive
CC(C)NC(=O)Cn1c(SCC(=O)N2CCCc3ccccc32)nc2ccccc21	SIAE primary 18 | SIAE confirm inactive
Cc1ccc(C2(C)NC(=O)N(CC(=O)Nc3cc(C)on3)C2=O)cc1 (centres undefined)	none
CCCCn1c(NC(=O)CC)c(C#N)c2nc3ccccc3nc21	none
CC1CCCCC12NC(=O)N(CC(=O)N1CCN(Cc3ccc(C#N)cc3)CC1)C2=O (centres undefined)	none
COc1ccc(C2=Nc3ccccc3N(C(=O)c3ccc(C(F)(F)F)cc3)C2C(=O)Nc2c(C)cccc2C)cc1 (centres undefined)	none (no result: HTRA1 inh, PAD4 FP inh)
O=C(Nc1cc(S(=O)(=O)N2CCOCC2)ccc1N1CCCCC1)c1cc(-c2ccccn2)nc2ccccc12	SIAE primary 18 | SIAE confirm inactive
O=C1CCN(Cc2ccc(O)cc2)CCN1[C@H](CO)Cc1ccccc1	SIAE primary 17.6 | SIAE confirm inactive
CCOc1ccc(NC(=O)NCc2ccccn2)cc1	SIAE primary 20 | SIAE confirm inactive
CC(=O)c1ccc2c(c1)C1C=CCC1C(c1ccc(S(=O)(=O)N3CCOCC3)cc1)N2 (centres undefined)	SIAE primary 18 | SIAE confirm inactive
CN(c1ccc(OCC(=O)OCC(=O)Nc2ccc([N+](=O)[O-])cc2)cc1)S(=O)(=O)c1cccs1	SIAE primary 40 (no result: PAD4 FP inh) | SIAE confirm 26
Cn1cccc1-c1cc(C(=O)N/N=C/c2cc(Br)ccc2O)[nH]n1	SIAE primary 23.8 | SIAE confirm inactive
O=C(CN(C(=O)Cn1nnc(-c2ccc(F)cc2)n1)c1cccc(F)c1)NC1CCCC1	none
O=C(/C=C/c1ccccc1Cl)c1ccc(O)cc1	none
Cc1ccc(OCC(=O)Nc2cccc(S(=O)(=O)N3CCCCCC3)c2)cc1C	none
C[C@H](CO)N1C[C@H](C)[C@H](CN(C)S(=O)(=O)c2cccs2)Oc2ccc(NC(=O)Nc3ccc4c(c3)OCO4)cc2CC1=O	SIAE primary 21 | SIAE confirm inactive
CCOC(=O)C1=C(c2ccccc2)NC(=O)NC1c1ccc(O)c(Cl)c1 (centres undefined)	none
O=C(NNS(=O)(=O)c1ccccc1[N+](=O)[O-])c1ccccc1Cl	none
Cc1sc(NC(=S)Nc2ccc(F)cc2)c(C(N)=O)c1C	SIAE primary 17.4 | SIAE confirm inactive
COc1ccc(C2CC(c3ccccc3)=NN2c2ccc(/C=N/NC(=O)c3ccncc3)cc2)cc1 (centres undefined)	SIAE primary 17 | SIAE confirm inactive
Cc1ccc(N=C2C(=O)Nc3ccccc32)cc1C	none
CC(=O)c1ccc(S(=O)(=O)N2CCN(c3ccccc3F)CC2)cc1	none
Cn1cc(/C=N\NC(=O)C2COc3ccccc3O2)c2ccccc21 (centres undefined)	SIAE primary 20 (no result: HTRA1 inh) | SIAE confirm inactive
Cc1ccc(N2C(N)=C(C#N)C(c3cccs3)C3=C2CC(C)(C)CC3=O)cc1 (centres undefined)	none
CC(=O)SCC(Cc1ccccc1)C(=O)NCC(=O)OCc1ccccc1 (centres undefined)	none (no result: HTRA1 inh, TCR-CD3 inh, TDP2 absorb, SIAE primary, ABHD4 inh)
CN(C(=O)c1ccc(OC2CCN(C(=O)c3cccnc3)CC2)cc1)C1CCCCC1	SIAE primary 24 | SIAE confirm inactive
CCC(=O)Nc1nnc(SCCOC)s1	SIAE primary 58.1 | SIAE confirm inactive
C[C@H](CO)N1C[C@H](C)[C@H](CN(C)S(=O)(=O)c2ccccc2)Oc2ccc(NC(=O)NC3CCCCC3)cc2CC1=O	SIAE primary 30 | SIAE confirm inactive
CCOC(=O)/C(=N/Nc1ccc(OC)cc1)Sc1nnc(CCc2ccccc2)n1-c1ccccc1	SIAE primary 17 | SIAE confirm inactive
O=C(Nc1nc(-c2ccccc2)cs1)c1cccc([N+](=O)[O-])c1	SIAE primary 18.9 | SIAE confirm inactive
CCOC(=O)C1=C(c2ccccc2)NC(=O)NC1c1ccc(O)c(OCC)c1 (centres undefined)	SIAE primary 19 | SIAE confirm inactive
COc1ccc(NC(=S)N/N=C/c2cccn2Cc2ccc(F)cc2)cc1	SIAE primary 19 | SIAE confirm inactive
COc1ccc(O)c(/C=N/NC(=O)c2ccc(CSc3nc(C)cc(C)n3)cc2)c1	none
O=C(NC(=S)Nc1cccc(NC(=O)c2ccccc2)c1)c1cccc([N+](=O)[O-])c1	SIAE primary 62.9 | SIAE confirm inactive
O=C(c1ccncc1)N1CCN(S(=O)(=O)c2ccccc2Br)CC1	SIAE primary 17.6 | SIAE confirm inactive
CCN1C[C@@H]2[C@@H]3C(=O)N(C)C(=O)[C@@H]3[C@](Cc3ccccc3)(C1=O)N2C(=O)c1ccc(C(C)(C)C)cc1	SIAE primary 21 (no result: PAD4 FP inh) | SIAE confirm inactive
O=C(Nc1nc(-c2cccnc2)cs1)c1cccc([N+](=O)[O-])c1	none
O=C(N=Nc1c(O)[nH]c2c(Cl)cc(Cl)cc12)c1ccccc1O	SIAE primary 29.1 (no result: HTRA1 inh, PAD4 FP inh) | SIAE confirm inactive
O=C(Nc1ccc(Br)cc1Br)Nc1cccc2[nH]c([C@@H]3O[C@H](CO)[C@@H](O)[C@H](O)[C@H]3O)nc12	SIAE primary 19.3 (no result: HTRA1 inh, PAD4 FP inh) | SIAE confirm inactive
Cc1ccc(N2CC(C(=O)Nc3ccc(S(=O)(=O)Nc4ncccn4)cc3)CC2=O)cc1C (centres undefined)	none
S=c1[nH]nc(COc2ccc(Cl)cc2)n1Cc1ccco1	none
COc1ccc(S(=O)(=O)NCCOc2cccc3cccnc23)cc1OC	none (no result: PAD4 FP inh)
COC(=O)c1ccc(NS(=O)(=O)NC(=O)c2cn(C)c3ccccc23)cc1	none
COc1ccc(CNC(=O)CCNC(=O)N2CC(=O)Nc3ccccc32)cc1	SIAE primary active (no result: PAD4 FP inh) | SIAE confirm inactive
COC(=O)c1[nH]c2ccc(Cl)cc2c1NC(=O)CN1CCC(C(N)=O)CC1	SIAE primary 22 (no result: HTRA1 inh) | SIAE confirm inactive
N#Cc1cccc(S(=O)(=O)NCC(=O)OCC(=O)c2ccc[nH]2)c1	none
Cc1ccc([C@@H]2C3COCC=C3C(C#N)=C(N)C2(C#N)C#N)o1 (some centres undefined)	SIAE primary 18.1 | SIAE confirm inactive
CCN(CCO)c1ccc(N=Nc2cc(C)[nH]n2)cc1	none
CS(=O)(=O)N(CC(=O)N1CCCC1)c1ccccc1Br	none
Cc1nn(-c2cc(N3CCCCC3)ccc2N)c(=O)c2ccccc12	none
O=C(O)CN1C(=O)C2C3CCC(C3)C2C1=O (centres undefined)	none (no result: PAD4 FP inh)
